From ChEMBL document CHEMBL2375304, “Synthesis and anticancer activity of novel 2-pyridyl hexahyrocyclooctathieno[2,3-d]pyrimidine derivatives” (2013) come the findings set out here.

What all share (type): functional
The subject of test [1] is LOX IMVI. Description: Growth inhibition of human LOXIMVI cells at 10^-5 M after 48 hrs by Sulforhodamine B assay relative to control. Particulars: read-out: GI. The method in brief:
(§1)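 Single-dose screen at 10⁻⁵ M. Cells are preincubated 24 h at 37 °C in 5% CO2, then exposed to the compound, diluted from a DMSO stock into medium with gentamicin, for 48 h. Adherent cells are fixed with cold TCA (final 10%) and suspension cells with TCA (final 16%). Cells are stained with 0.4% SRB in 1% acetic acid and bound dye is read at 515 nm. Percent growth inhibition is taken against control wells and time-zero plates.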
A general note: Sulforhodamine B stains cellular protein and so reports cell mass.

Test [2] deals with ACHN. Description: Growth inhibition of human ACHN cells at 10^-5 M after 48 hrs by Sulforhodamine B assay relative to control. Particulars: read-out: GI. The method in brief:
as §1

Test [3] deals with NCI-H460. The test is described as follows: Growth inhibition of human NCI-H460 cells at 10^-5 M after 48 hrs by Sulforhodamine B assay relative to control. The following applies: NCI-H460, 48 h, read-out: GI. The method in brief:
(§2)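 Single-dose primary screen at 10⁻⁵ M across 49 lines. Cells were plated 24 h beforehand, with a TCA-fixed time-zero plate, then exposed 48 h at 37 °C, 5% CO2. Cells were fixed with cold TCA, stained with SRB and read at 515 nm. Percent growth was calculated against time-zero and untreated-control absorbances.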

The subject of test [4] is SN12C. The test is described as follows: Growth inhibition of human SN12C cells at 10^-5 M after 48 hrs by Sulforhodamine B assay relative to control. Particulars: read-out: GI. The method in brief:
as §2

The test system of test [5] is SF-268. The test is described as follows: Growth inhibition of human SF268 cells at 10^-5 M after 48 hrs by Sulforhodamine B assay relative to control. The following applies: SF-268, 48 h, read-out: GI. The gist of the method: as §2
In test [6] the test system is Malme-3M. Description: Growth inhibition of human MALME-3M cells at 10^-5 M after 48 hrs by Sulforhodamine B assay relative to control. The following applies: read-out: GI. The method in brief: as §1
Test [7] deals with SW-620. The test is described as follows: Growth inhibition of human SW620 cells at 10^-5 M after 48 hrs by Sulforhodamine B assay relative to control. Particulars: SW-620, 48 h, read-out: GI. The gist of the method: as §2
The subject of test [8] is MDA-MB-468. The test is described as follows: Growth inhibition of human MDA-MB-468 cells at 10^-5 M after 48 hrs by Sulforhodamine B assay relative to control. The following applies: MDA-MB-468, 48 h, read-out: GI. The gist of the method: as §2
The subject of test [9] is OVCAR-5. Description: Growth inhibition of human OVCAR5 cells at 10^-5 M after 48 hrs by Sulforhodamine B assay relative to control. The following applies: OVCAR-5, 48 h, read-out: GI. The gist of the method: as §2
Test [10] concerns MCF7. Description: Growth inhibition of human MCF7 cells at 10^-5 M after 48 hrs by Sulforhodamine B assay relative to control. Particulars: MCF7, 48 h, read-out: GI. The gist of the method:
as §1

For test [11], the system named is M14. The test is described as follows: Growth inhibition of human M14 cells at 10^-5 M after 48 hrs by Sulforhodamine B assay relative to control. Particulars: M14, 48 h, read-out: GI. The method in brief:
as §1

Test [12] relates to OVCAR-8. Description: Growth inhibition of human OVCAR8 cells at 10^-5 M after 48 hrs by Sulforhodamine B assay relative to control. The following applies: OVCAR-8, 48 h, read-out: GI. The gist of the method:
as §2

The test system of test [13] is SF-539. Description: Growth inhibition of human SF539 cells at 10^-5 M after 48 hrs by Sulforhodamine B assay relative to control. Particulars: SF-539, 48 h, read-out: GI. The method in brief: as §2
The subject of test [14] is HT-29. The test is described as follows: Growth inhibition of human HT-29 cells at 10^-5 M after 48 hrs by Sulforhodamine B assay relative to control. Particulars: HT-29, 48 h, read-out: GI. The gist of the method:
as §1

The subject of test [15] is NCI-H23. The test is described as follows: Growth inhibition of human NCI-H23 cells at 10^-5 M after 48 hrs by Sulforhodamine B assay relative to control. Particulars: NCI-H23, 48 h, read-out: GI. The gist of the method: as §2
Test [16] has as its system COLO 205. Description: Growth inhibition of human COLO205 cells after 48 hrs by Sulforhodamine B assay. The following applies: COLO 205, 48 h. The method in brief:
(§3)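 Five-concentration SRB assay using 10-fold or ½-log serial dilutions from a DMSO stock. Exposure is 48 h at 37 °C in 5% CO2 after 24 h preincubation. TCA fixation is followed by SRB staining and a reading at 515 nm. Percentage growth is computed from time-zero, control and treated absorbances. GI50 is the concentration where [(Ti−Tz)/(C−Tz)]×100 = 50, read from the plot against log concentration.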

Test [17] concerns UACC-257. Description: Growth inhibition of human UACC257 cells after 48 hrs by Sulforhodamine B assay. The following applies: UACC-257, 48 h. The method in brief:
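Five-concentration stage in the […]-cell-line panel, using 10-fold or ½-log serial dilutions made from a DMSO stock (400-fold). Cells were preincubated 24 h at 37 °C, then drug-exposed 48 h. A time-zero plate was fixed with TCA at dosing, adherent cells were fixed with cold TCA (10% final), and protein was stained with SRB, absorbance 515 nm. GI50 was where [(Ti−Tz)/(C−Tz)]×100 = 50, from the percent growth vs log concentration plot, expressed as log10 GI50.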

The subject of test [18] is RXF 393. The test is described as follows: Growth inhibition of human RXF393 cells after 48 hrs by Sulforhodamine B assay. Particulars: RXF 393, 48 h. The gist of the method:
(§4)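 Cells were preincubated 24 h at 37 °C, 5% CO2, and a time-zero plate was TCA-fixed. Five concentrations were made by serial dilution from a DMSO stock (400-fold the top concentration) and incubated 48 h. Adherent cells were fixed with 10% final TCA and suspension cells with 16%. Plates were stained with 0.4% SRB and read at 515 nm. GI50 is the concentration giving 50% reduction in net protein increase versus control.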

The test system of test [19] is SF-539. The test is described as follows: Growth inhibition of human SF539 cells after 48 hrs by Sulforhodamine B assay. Particulars: SF-539, 48 h. The method in brief: as §4
The subject of test [20] is SN12C. The test is described as follows: Growth inhibition of human SN12C cells after 48 hrs by Sulforhodamine B assay. The gist of the method:
as §4

Test [21] relates to M14. The test is described as follows: Growth inhibition of human M14 cells after 48 hrs by Sulforhodamine B assay. The following applies: M14, 48 h. The gist of the method: as §3
Test [22] has as its system PC-3. Description: Growth inhibition of human PC3 cells after 48 hrs by Sulforhodamine B assay. Particulars: PC-3, 48 h. The gist of the method:
as §4

In test [23] the test system is OVCAR-3. The test is described as follows: Growth inhibition of human OVCAR3 cells after 48 hrs by Sulforhodamine B assay. Particulars: OVCAR-3, 48 h. The gist of the method: as §4
The test system of test [24] is SW-620. Description: Growth inhibition of human SW620 cells after 48 hrs by Sulforhodamine B assay. Particulars: SW-620, 48 h. The method in brief: as §4
For test [25], the system named is HL-60(TB). The test is described as follows: Growth inhibition of human HL-60(TB) cells after 48 hrs by Sulforhodamine B assay. Particulars: HL-60, 48 h. The gist of the method:
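Suspension cells pre-incubated 24 h at 37 °C, 5% CO2 before drug addition, with a time-zero plate fixed then. DMSO stocks diluted in medium with gentamicin to five concentrations (10-fold or ½-log steps); 48 h exposure. Settled cells fixed with TCA (final 16%), stained with SRB, dye dissolved in 10 mM Tris base, read at 515 nm. GI50 solved from [(Ti−Tz)/(C−Tz)]×100 = 50.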

Test [26] can be described thus: Growth inhibition of human HCC2998 cells after 48 hrs by Sulforhodamine B assay. The following applies: HCC 2998, 48 h. The method in brief:
as §3

The subject of test [27] is A549. Description: Growth inhibition of human A549/ATCC cells at 10^-5 M after 48 hrs by Sulforhodamine B assay relative to control. The following applies: A549, 48 h, read-out: GI. The method in brief: as §1

SMILES strings stand for the structures.

`COc1ccc(N2CCN(c3nc(-c4ccncc4)nc4sc5c(c34)CCCCCC5)CC2)cc1`: the inhibition of growth at 10 µM in test [1] was 8.33%; in test [2] it was 19.9%; in [3], 5.35%; in test [4], 31.8%; in test [5], 2.5%; in test [6], -7.69%. Besides, the inhibition of growth at 10 µM in test [7] is 1.53%; in [8], 0.83%; in test [9], 2.26%; in test [10], 18.1%; in test [11], -0.58%; in [12] it was 5.9%. The inhibition of growth at 10 µM came out at 7.87% in test [13], 23.4% in test [14] and 17.3% in [15].

As for `NNc1nc(-c2ccccn2)nc2sc3c(c12)CCCCCC3`, the GI50 (usually the concentration that inhibits growth by half) in test [16] was 5.13 µM; in [17] it was 6.61 µM; in test [18], 6.76 µM; in [19] it was 11 µM; in [20], 6.31 µM; in test [21] it was 5.5 µM. The GI50 in [22] was 3.98 µM; in test [23], 5.37 µM; in test [24], 4.57 µM; in test [25], 4.47 µM; in test [26], 8.32 µM.

`c1ccc(N2CCN(c3nc(-c4ccncc4)nc4sc5c(c34)CCCCCC5)CC2)cc1`: the inhibition of growth at 10 µM was -0.56% in test [27]; 0% in test [1]; 7.05% in test [2]; -6.17% in test [3]; -12.2% in [4]; -1.33% in test [5]. Besides, the inhibition of growth at 10 µM in [6] was -6.19%; in test [7], -9.11%; in test [8], 3.79%; in test [9], 1.59%; in test [10], 2.49%; in [11], -8.43%. The inhibition of growth at 10 µM in test [12] stood at 8.55%; in test [13], 1.14%; in test [14], 12.8%; in test [15], 1.33%.

Regarding `O=c1[nH]c(-c2ccccn2)nc2sc3c(c12)CCCCCC3`, the GI50 in [16] was 5.89 µM; in test [17], greater than 100 µM; in test [18], 7.41 µM; in test [19], 7.76 µM; in [20], 6.31 µM; in [21], 4.07 µM. In addition, the GI50 in [22] was 4.07 µM; in [23], 8.51 µM; in [24], 4.9 µM; in test [25], 3.39 µM; in test [26], 26.3 µM.

As for `COc1ccc(N2CCN(c3nc(-c4ccccn4)nc4sc5c(c34)CCCCCC5)CC2)cc1`, the GI50 was 5.62 µM in test [16]; 7.24 µM in [17]; greater than 100 µM in test [18]; 67.6 µM in test [19]; 6.03 µM in [20]; 5.37 µM in test [21]. Moreover, the GI50 is 3.31 µM in [22]; 8.71 µM in test [23]; 5.13 µM in [24]; 4.07 µM in [25]; 10.2 µM in test [26].
